SMILES strings stand for the structures.

In assay [1] the test system is L1210. Description: Antitumor activity was determined against the ip implanted L1210 leukemia in mice by range in survival days at 200 mg/kg (treatment of 1qd schedule) dosage; Range is 14-23. In kind it is functional, Mus musculus. To be noted: route intraperitoneal. The procedure, abridged: (§1)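 DBA/2J mice, 23-28 g, in groups of 6, were inoculated ip with 1×10^6 L1210 cells on day 0. Dosing was ip starting 24 h later on the stated daily schedules. Conjugates were given as sonicated solutions and reference prodrugs as suspensions in 0.9% NaCl with 0.5% Tween-80. Mice were observed daily until death or 45 days. Median survival T/C was calculated from survivors per NCI protocols.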

The test system of assay [2] is L1210. As to the kind of experiment: Antitumor activity against the ic implanted L1210 lymphoid leukemia in mice expressed as optimal dose (1 qd treatment schedule) required to produce greatest increase in life span was determined. Format: functional, Mus musculus. The procedure, abridged:
(§2)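 DBA/2J mice, groups of 6 (26-32 g), got 1 × 10^5 L1210 cells ic on day 0. Dosing was ip starting 24 h later, as a sonicated solution or suspension in 0.9% NaCl with 0.5% Tween-80, over a wide dose range. Mice were followed daily until death. Median survival T/C was taken from survivors per NCI protocols, and ILS = (T/C − 1) × 100. Active range means doses giving ILS ≥25%; optimal dose means greatest ILS.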

The test system of assay [3] is L1210. As to the kind of experiment: Antitumor activity against the ip implanted L1210 leukemia in mice expressed as optimal dose (1 qd treatment schedule) required to produce greatest increase in life span was determined. Format: functional, Mus musculus. The method in brief:
(§3)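 DBA/2J mice, groups of 6 (23-28 g), were inoculated ip with 1 × 10^6 L1210 cells on day 0. Dosing was ip from 24 h, in 0.9% NaCl with 0.5% Tween-80 (sonicated solution or suspension). Mice were observed daily until death or day 45. Median survival T/C followed NCI protocols, and ILS = (T/C − 1) × 100. Active range means doses giving ILS ≥25%; optimal dose means greatest ILS.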

In assay [4] the test system is L1210. As to the kind of experiment: Antitumor activity was determined against the ic implanted L1210 lymphoid leukemia in mice by range in survival days at 300 mg/kg (1 qd treatment schedule) dosage; Range is 14-18. Format: functional, Mus musculus.
For assay [5], the system named is L1210. As to the kind of experiment: Antitumor activity was determined against the ip implanted L1210 leukemia in mice by change in […] at 200 mg/kg (treatment of 1qd schedule) dosage. Format: functional, Mus musculus. The note with it: route intraperitoneal. The procedure, abridged:
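DBA/2J mice, 6 per group (wt 23-28 g), inoculated ip with 1×10^6 L1210 cells on day 0. Treatment was given ip in 0.9% NaCl with 0.5% Tween-80, starting 24 h later. Weight change was taken on day 8. Mice were observed daily until death or 45 days. Median survival T/C and %ILS = (T/C − 1) × 100 came from survivors per NCI protocols, and 45-day survivors were counted.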

Assay [6] deals with L1210. Description: Antitumor activity was determined against the ip implanted L1210 leukemia in mice by percent median survival rate (treated/control) at 200 mg/kg (treatment of 1qd schedule) dosage; 19.5/7.0. Format: functional, Mus musculus. The note with it: route intraperitoneal. The method in brief: as §1
Assay [7] relates to L1210. Description: Antitumor activity against ip implanted L1210 leukemia in mice expressed as active dose range (1 qd treatment schedule) required to produce increase in life span by >25% was determined; Range is 100-250. In kind it is functional, Mus musculus. The procedure, abridged: as §3
Assay [8] relates to L1210. As to the kind of experiment: Antitumor activity was determined against the ip implanted L1210 leukemia in mice by 45-day survivors in mice at 200 mg/kg (treatment of 1qd schedule) dosage. In kind it is functional, Mus musculus. The note with it: route intraperitoneal. The method in brief:
(§4)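 DBA/2J mice in groups of 6 (wt 23-28 g) were inoculated ip with 1×10^6 L1210 cells on day 0. Dosing was ip from 24 h, in 0.9% NaCl with 0.5% Tween-80 (conjugates sonicated), across a range of doses. Mice were observed daily until death or 45 days. Median T/C was computed from survivors per NCI protocols, and ILS = (T/C − 1)×100.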

The test system of assay [9] is L1210. As to the kind of experiment: Antitumor activity was determined against the ic implanted L1210 lymphoid leukemia in mice by percent increase in life span at 300 mg/kg (1 qd treatment schedule) dosage. Format: functional, Mus musculus. The method in brief: as §2
Assay [10] concerns L1210. As to the kind of experiment: Antitumor activity was determined against the ip implanted L1210 leukemia in mice by percent increase in life span at 200 mg/kg (treatment of 1qd schedule) dosage. Format: functional, Mus musculus. To be noted: route intraperitoneal. The procedure, abridged:
as §4

In assay [11] the test system is P388. As to the kind of experiment: Antitumor activity was determined against the ip implanted P388 leukemia in mice by percent median survival rate (treated/control) at 200 mg/kg (1 qd treatment schedule) dosage; >45.0/12.0. Format: functional, Mus musculus. To be noted: route intraperitoneal.
Assay [12] has as its system P388. Description: Antitumor activity was determined against the ip implanted P388 leukemia in mice by 45-day survivors in mice at 200 mg/kg (1 qd treatment schedule) dosage. Format: functional, Mus musculus. The note with it: route intraperitoneal. The procedure, abridged:
(§5)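 DBA/2J mice, 23-33 g, in groups of 6, were inoculated ip with 1×10^6 P388 cells on day 0. Dosing was ip from 24 h on the stated schedules, in 0.9% NaCl with 0.5% Tween-80 (sonicated solution or suspension). Survival was followed daily until death or 45 days. Median T/C was calculated from survivors per NCI protocols, with ILS = (T/C − 1) × 100.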

Assay [13] has as its system P388. As to the kind of experiment: Antitumor activity against ip implanted P388 leukemia in mice expressed as active dose range (1 qd treatment schedule) required to produce increase in life span by >25% was determined; Range is 200-300. Format: functional, Mus musculus. The procedure, abridged:
(§6)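 P388 leukemia: 1 × 10^6 cells were given ip on day 0 to DBA/2J mice, groups of 6 (23-33 g). Treatment was ip from 24 h after inoculation, vehicle 0.9% NaCl with 0.5% Tween-80. Mice were observed daily until death or 45 days. Median survival T/C was calculated from survivors per NCI protocols, and ILS = (T/C − 1) × 100. Active range means doses giving ILS ≥25%; optimal dose means greatest ILS.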

The test system of assay [14] is P388. Description: Antitumor activity was determined against the ip implanted P388 leukemia in mice by change in […] at 200 mg/kg (1 qd treatment schedule) dosage. The note with it: route intraperitoneal. In kind it is functional, Mus musculus. The method in brief:
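P388 leukemia, 1×10^6 cells implanted ip on day 0 into DBA/2J mice, groups of 6 (wt 23-33 g). Dosing ip started 24 h post-inoculation, vehicle 0.9% NaCl containing 0.5% Tween-80. Animals were observed daily until death or 45 days. Outputs were weight change, median survival T/C from survivors per NCI protocols, and %ILS = (T/C − 1) × 100.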

The subject of assay [15] is P388. As to the kind of experiment: Antitumor activity was determined against the ip implanted P388 leukemia in mice by range in survival days at 200 mg/kg (1 qd treatment schedule) dosage; Range is 24->45. In kind it is functional, Mus musculus. The note with it: route intraperitoneal.
In assay [16] the test system is P388. As to the kind of experiment: Antitumor activity was determined against the ip implanted P388 leukemia in mice by percent increase in life span at 200 mg/kg (1 qd treatment schedule) dosage. Format: functional, Mus musculus. The note with it: route intraperitoneal. The procedure, abridged: as §5
Assay [17] has as its system P388. Description: Antitumor activity against the ip implanted P388 leukemia in mice expressed as optimal dose (1 qd treatment schedule) required to produce greatest increase in life span was determined. Format: functional, Mus musculus. The method in brief:
as §6

Assay [18] relates to L1210. As to the kind of experiment: Antitumor activity was determined against the ic implanted L1210 lymphoid leukemia in mice by change in body weight at 300 mg/kg (1 qd treatment schedule) dosage.
Assay [19] has as its system L1210. As to the kind of experiment: Antitumor activity was determined against the ic implanted L1210 lymphoid leukemia in mice by median survival time at 300 mg/kg (1 qd treatment schedule) dosage; 14.5/7.0.

In the case of `CCCCCCCCCCCCCCCC(=O)Nc1ccn([C@@H]2O[C@H](CO)[C@@H](O)[C@@H]2O)c(=O)n1`, the Range is given as 14 in the assay with L1210 [1], 14 with L1210 [4] and 24 in the assay with P388 [15]. Besides, the Optimal dose amounted to 300 mg in the assay with L1210 [2], 200 mg/kg/day in the assay on L1210 [3] and 200 mg in the assay on P388 [17]. In addition, the Weight change with L1210 [5] is recorded as -0.5 g mouse-1; in the assay on P388 [14], 0.75 g mouse-1; in the assay on L1210 [18], -2.04 g mouse-1. In addition, the values for the median survival time in the assay on L1210 [6] and in the assay on L1210 [19] were 19.5 days and 14.5 days, respectively. Also, the Active dose range came to 100 mg/kg/day with L1210 [7] and 200 mg/kg/day with P388 [13]. Moreover, the figures for the Survivors in the assay on L1210 [8] and with P388 [12] were 0 and 5, respectively. Further, the ILS is on record as 107 with L1210 [9], 179 with L1210 [10] and greater than 275 in the assay on P388 [16]. Also, the T/C (commonly the result in the treated group divided by that in the control group, in per cent) in the assay with P388 [11] was greater than 45%.

The record behind these values is ChEMBL document CHEMBL1123247, “Nucleoside conjugates. 7. Synthesis and antitumor activity of 1-beta-D-arabinofuranosylcytosine conjugates of ether lipids” (J Med Chem, 1986).
